Assay outcomes as filed in PubChem.
Arbovirus anti = antivirals against arbovirus infection; inhibition, % at 10 µM; actives 0.37% (n = 200,000); arbovirus infection cell-based antiviral screen; in the data active = inhibition above about 30%
p47phox inh = blocks human p47phox regulatory protein of NADPH oxidases. P14598. p47phox/p22phox peptide binding, fluorescence polarization, 2 h. inhibition, % at 24.7 µM. actives 0.53% (n = 220,000). AID 1274;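 active = inhibition above about 30%, limit read from the data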
HSV replic up = HSV replication enhancement; HSV replication augmentation in cells, fold increase; maximum fold increase; actives 0.005% (n = 220,000); AID 1956; in the data active = maximum fold increase above about 1.5; inconclusive = no clear call, values can overlap the other calls; tested in PC3 cells
ABCG2 block = blocks JC-1 efflux by human ABCG2 transporter; Q9UNQ0; IgMXP3 cells, flow cytometry; inhibition, % at 6.6 µM; actives 0.1% (n = 190,000); AID 1325;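 active = inhibition above 80%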
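Assay system – ABCG2 IgMXP3 and barcoded ABCB1 CCRF-Adr cell mix · Input – 3 million cells/mL in well · Reagent – JC-1 fluorescent substrate · Compound – single test compound dose, 6.6 µM final · Timing – 10 min exposure at 25 °C with rotation, no wash · Detection – flow cytometry of retained JC-1 fluorescence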
Furin inh = inhibitors of human furin. P09958. purified furin, fluorogenic substrate cleavage. inhibition, % at 20 µM or 30 µM. actives 0.061% (n = 220,000). AID 463115; in the data active = inhibition above about 25%
ABCB1 block = human ABCB1 inhibition, ABCG2 as counter-screen; P08183; CCRF-Adr cells, JC-1 efflux, flow cytometry; inhibition, % at 6.6 µM; actives 0.067% (n = 190,000); in the data active = inhibition above about 40%;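 note: higher value means more JC-1 retained so stronger ABCB1 efflux block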
Large screens that a line does not name were inactive; ! = not confirmed by another sample. Only some compounds are listed: those with a hit (about 0.95% of all), similar ones and a draw of the others.

CCN(C(=O)c1ccc(NC(C)=O)cc1)c1ccccc1	p47phox inh 55.3
COc1cc(C(=O)Nc2ccc(-c3nnc(-c4ccco4)o3)cc2)cc(OC)c1OC	Furin inh 29.7
COc1ccc(C(=O)NNC(=O)OC(C)(C)C)cc1	none (no result: Arbovirus anti, ABCG2 block, ABCB1 block)
O=C(NNC(=O)c1c(F)cccc1F)c1ccccc1-n1cccc1	none
CCOC(=O)c1cnc2ccc(C(=O)OC)cc2c1Nc1cccc(C(=O)O)c1	p47phox inh 42
O=C(CN1C(=O)C2CC=CCC2C1=O)NCc1ccc2c(c1)OCO2 (stereo not drawn)	none
COc1cc(/C=C2/C(C)=C(C#N)c3nc(N)c(C#N)c(C)c32)ccc1OCC(=O)O	none
COc1ccc(S(=O)(=O)N2CCOCC2)cc1NC(=O)c1ccccc1-c1ccc(C(F)(F)F)cc1	none
Cc1cccc(NC2=C/C(=N/S(=O)(=O)c3cccs3)c3ccccc3C2=O)c1	none (no result: HSV replic up)
Cc1ccc(-c2nnc(-c3ccc4c(c3)OCO4)o2)cc1	p47phox inh 130.6
CCCNc1cc(C)oc(=O)c1C(=O)CC	none
COC(=O)/C(C#N)=C/N(C)C	none (no result: Arbovirus anti, ABCG2 block, ABCB1 block)
O=c1oc(-c2ccccc2NS(=O)(=O)c2ccc3ccccc3c2)nc2ccccc12	Arbovirus anti 30.4
Cc1cc(N2CCCC2)c(F)cc1/C=C\[N+](=O)[O-]	p47phox inh 78.5
NC(=O)c1ccc(OCC(F)(F)F)nc1	none (no result: Arbovirus anti, ABCG2 block, ABCB1 block)
Cc1ccc(NC(=O)C2(c3ccccc3)CCOCC2)c([N+](=O)[O-])c1	none
Cc1ccc(C(=O)/C=C\NCc2ccccc2)cc1	none
CCOC(=O)/C(C#N)=C\N(C)C	p47phox inh 39.5 (no result: HSV replic up)
O=C(c1ccccc1Sc1ccccc1[N+](=O)[O-])N1CCCCC1	none
Cc1ccccc1/C=N/Nc1ccnc2cc(Cl)ccc12	none
O=C(CCNS(=O)(=O)c1cccc2nsnc12)NCc1ccccc1Cl	none
CCC(C(=O)Nc1ccccc1-c1ccccc1)c1ccccc1 (stereo not drawn)	none
Cc1nnc2sc(SCc3cccc(Cl)c3)nn2c1=O	Arbovirus anti 31
COc1ccc(O)c(N)c1	p47phox inh 43
CCN(CC)CCC(c1ccc(N(C)C)cc1)c1c(O)cc(OC)cc1OC (stereo not drawn)	none (no result: Arbovirus anti, ABCG2 block, ABCB1 block)
O=C(CCC(=O)OCC(=O)c1cccc([N+](=O)[O-])c1)Nc1cccc(Cl)c1Cl	none
CCCCCCCCCCCCCCCCn1cc[n+](CC(C)=O)c1	p47phox inh 96
Cc1ccc(OCC(=O)Nc2sc3c(c2C#N)CC(C)(C)NC3(C)C)cc1	none
N#Cc1c(C(F)(F)F)cc(-c2cccc(Cl)c2)[nH]c1=O	Arbovirus anti 42.4
CC1(C)C2CCC(C2)C1(C)NC(=O)CNCc1cccs1 (stereo not drawn)	Arbovirus anti 30
COc1ccc(-c2nnn(CC(=O)NCc3ccccc3)n2)cc1OC	none
O=C(c1ccc(S(=O)(=O)c2ccccc2Cl)c([N+](=O)[O-])c1)N1CCCCCC1	none (no result: ABCB1 block)
CCN(CC)S(=O)(=O)c1cccc(-c2nnc(SCc3nc4ccccc4s3)o2)c1	none
NS(=O)(=O)c1ccc(NC(=O)COC(=O)/C(=C/c2cccs2)c2cccs2)cc1	none
COc1ccc(-c2ccc3c(N)c(C(=O)c4ccc(OC)c(OC)c4)sc3n2)cc1	none
CCc1ccccc1N1CSC2=C(C#N)C(c3cc(OC)c(OC)cc3OC)CC(=O)N2C1 (stereo not drawn)	p47phox inh 31
CCOc1ccc(-n2c(=S)sc3c(=O)[nH]c(SCC(=O)NC(C)CC)nc32)cc1 (stereo not drawn)	none
NS(=O)(=O)c1cccc(NC(=O)COC(=O)CN2C(=O)C3CC=CCC3C2=O)c1 (stereo not drawn)	none
CC1/C(=N/O)CC(c2ccccc2)NC1c1ccccc1 (stereo not drawn)	none
CC(=O)Nc1ccc(C(=O)N(C)c2ccccc2)cc1	none
COc1ccc(C(=O)c2sc3nc(-c4ccccc4)ccc3c2N)cc1OC	p47phox inh 30.4, HSV replic up inconclusive
Cn1nc(-c2ccccc2)c(CSc2ccccc2)c1Cl	p47phox inh 139
CCC(C(=O)Nc1ccccc1)c1ccccc1 (stereo not drawn)	ABCG2 block 172.5 (no result: ABCB1 block)
OCC1(CO)COC2(CCCC2)N1	p47phox inh 61.7!
CCCn1c(=O)c(C(=O)NCc2ccco2)c(O)c2ccccc21	none
c1ccc(-c2nccc(-c3ccc(-n4cnc5ccccc54)cc3)n2)cc1	p47phox inh 46 (no result: HSV replic up)
CC(C)Cc1csc(NC(=O)c2ccc(F)cc2)c1C(=O)O	Arbovirus anti 48.3
CC1(c2nnc(-c3ccc(F)cc3)o2)CC(c2cccc(Cl)c2)=NO1 (stereo not drawn)	none (no result: Arbovirus anti, ABCG2 block, ABCB1 block)
O=C(CSc1nnc(Cc2ccccc2)n1C1CCCCC1)N1CCOCC1	p47phox inh 98.2
Cc1ccc(Cl)cc1NC1=C/C(=N\S(=O)(=O)c2cccs2)c2ccccc2C1=O	p47phox inh 84
O=C1C(Nc2ccc(O)cc2)=C/C(=N/S(=O)(=O)c2cccs2)c2ccccc21	p47phox inh 31
CCn1c(COc2cccc3ccccc23)nnc1SCC(=O)OC1CCCCC1	Arbovirus anti 34
O=c1c2cc(N3CCOCC3)ccc2[nH]c(=S)n1CCCN1CCN(c2ccccc2F)CC1	ABCB1 block 53.1
COc1ccccc1CNc1nc(-c2cc(C)n(C)c2C)cs1	p47phox inh 46.4
Cc1ccc2nc(-c3cccs3)oc(=O)c2c1	none
Cc1cc(NC(=O)c2ccccc2Cl)no1	none
O=C(COC(=O)c1ccc(NS(=O)(=O)c2cccs2)cc1)Nc1nc2c(F)c(F)c(F)cc2s1	Arbovirus anti 34
O=C(O)c1ccc(N2C(=O)CC(N3C(=O)/C(=C/c4ccc(Cl)cc4)SC3=S)C2=O)cc1 (stereo not drawn)	none (no result: Arbovirus anti, ABCG2 block, ABCB1 block)
CC1(OC(=O)C2CCCC2)C(=O)C=C2C=C(c3ccsc3)N(CCCCO)C=C2C1=O (stereo not drawn)	p47phox inh 30 (no result: Arbovirus anti, ABCG2 block, ABCB1 block)
O=C(CSc1nc(-c2ccccc2)nc2c1Cc1ccccc1O2)Nc1ccc(C(=O)O)cc1	Arbovirus anti 68
CCCCCCCCCCCCCCCC[n+]1cccc2ccccc21	p47phox inh 101
